Source: ChEMBL document CHEMBL2062375, “Discovery of an orally efficacious inhibitor of anaplastic lymphoma kinase” (J Med Chem, 2012)
pIC50: −log10 of the molar value. Active and inactive are the calls of the source. The rule behind the calls is not given here.

Tests used:
[1] = Volume of distribution in CD-1 mouse at 1 mg/kg, iv; format: ADME, organism-based; parameters: dose 1 mg/kg, route intravenous; conditions: in vivo
Outline: (§1)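 Mouse IV PK: lateral tail vein dosing, 100 μL in 3% DMSO/30% Solutol/67% PBS; trunk blood from three mice per time point over 6 h. Plasma precipitated with acetonitrile, drug quantified by LCMS/MS against internal standard; noncompartmental analysis.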

[2] = target: Ribosomal protein S6 kinase alpha-2 (Homo sapiens, UniProt Q15349); conditions: 1 uM
[3] = target: Protein-tyrosine kinase 6 (Homo sapiens, UniProt Q13882); experiment: Inhibition of human BRK
[4] = Cmax in rat at 100 mg/kg, po; format: ADME, organism-based; parameters: dose 100 mg/kg, route oral; conditions: in vivo
Outline: (§2)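 Rat oral dose escalation at 10, 30, 55 and 100 mg/kg. Gavage at 5 mL/kg in 40% HPβCD after an overnight fast. Serial tail-vein blood was drawn into heparinized tubes. Plasma was protein-precipitated with acetonitrile and assayed by LC-MS/MS. Cmax and AUC0–12 were derived noncompartmentally; n = 2 at 10 mg/kg.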

[5] = target: Tyrosine-protein kinase Fes/Fps (Homo sapiens, UniProt P07332); conditions: 1 uM
[6] = target: T1, Ribosomal protein S6 kinase alpha-1 (Homo sapiens, UniProt Q15418); conditions: 1 uM
Rattus norvegicus [7] = experiment: Ratio of Cmax at 10 mg/kg, po to Cmax at 100 mg/kg, po in rat; format: ADME, organism-based; conditions: in vivo
Outline: (§3)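 Oral dose-escalation PK study in rats at 10, 30, 55 and 100 mg/kg. […] The ratio compares the 10 mg/kg value with the 100 mg/kg value.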

[8] = target: Mitogen-activated protein kinase 8 (Homo sapiens, UniProt P45983); conditions: 1 uM
[9] = target: Ribosomal protein S6 kinase alpha-3 (Homo sapiens, UniProt P51812); conditions: 1 uM
[10] = Tmax in Sprague-Dawley rat at 10 mg/kg, po; format: ADME, organism-based; parameters: dose 10 mg/kg, route oral; conditions: in vivo
Outline: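 PK: overnight-fasted animals. Rat oral gavage 5 mL/kg in 40% HPβCD, serial tail-vein blood over 6 h. Dog oral gavage 1 mL/kg, monkey nasogastric 2 mL/kg, femoral-vein blood over 24 h. Plasma protein-precipitated with acetonitrile, LCMS/MS with internal standard; noncompartmental analysis, individual animals n = 3, mean ± SEM.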

[11] = Volume of distribution in SCID mouse at 1 mg/kg, iv; format: ADME, organism-based; parameters: dose 1 mg/kg, route intravenous; conditions: in vivo; outline: as §1
SK-N-AS = experiment: Antitumor activity against human SK-N-AS cells expressing wild type ALK assessed as growth inhibition administered as po bid; format: functional, organism-based
[12] = Plasma concentration in SCID mouse xenografted with human KARPAS299 cells expressing NPM-ALK at 30 mg/kg, po after 12 hrs by LC-MS/MS analysis; format: ADME, organism-based, KARPAS-299; parameters: dose 30 mg/kg, route oral
Outline: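 Pharmacodynamic study: SCID mice bearing subcutaneous Karpas-299 xenografts given single 30 mg/kg oral dose; plasma drug levels measured by LCMS/MS, reported as mean ± SEM.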

[13] = Drug level in SCID mouse tumor xenografted with human KARPAS299 cells expressing NPM-ALK at 30 mg/kg, po after 6 hrs by LC-MS/MS analysis; format: ADME, organism-based, Neoplasm, KARPAS-299; parameters: dose 30 mg/kg, route oral; conditions: read-out: Drug uptake
[14] = Volume of distribution in Sprague-Dawley rat at 1 mg/kg, iv; format: ADME, organism-based; parameters: dose 1 mg/kg, route intravenous; conditions: in vivo
Outline: (§4)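 IV PK: rats via lateral tail vein (1 mL/kg; 3% DMSO/30% Solutol/67% PBS), serial tail-vein blood over 6 h. Dogs and monkeys via saphenous vein (0.5 mL/kg in 40% HPβCD), femoral-vein blood over 24 h. Acetonitrile protein precipitation, LCMS/MS; noncompartmental parameters from individual animals, n = 3, mean ± SEM.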

[15] = target: Receptor-type tyrosine-protein kinase FLT3 (Homo sapiens, UniProt P36888); experiment: Inhibition of human Flt3
Outline: (§5)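 Millipore KinaseProfiler activity assays on a 259-kinase panel; kinases inhibited by ≥90% at 1 μM then taken to full IC50 determination.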

[16] = target: T1, Ribosomal protein S6 kinase alpha-1; experiment: Inhibition of human Rsk1; outline: as §5
[17] = target: Tyrosine-protein kinase Fer (Homo sapiens, UniProt P16591); conditions: 1 uM
[18] = target: Ribosomal protein S6 kinase alpha-6 (Homo sapiens, UniProt Q9UK32); conditions: 1 uM
[19] = AUC (0 to 12 hrs) in rat 30 mg/kg, po; format: ADME, organism-based; parameters: time < 12 hr, dose 30 mg/kg, route oral; conditions: plasma; outline: as §2
[20] = AUC in SCID mouse at 1 mg/kg, iv; format: ADME, organism-based; parameters: dose 1 mg/kg, route intravenous; conditions: plasma
Outline: (§6)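 Mouse PK. IV via the lateral tail vein in 3% DMSO/30% Solutol/67% PBS, or oral gavage in 100% PEG400, 100 μL dose volume, after an overnight fast. Trunk blood was taken from three mice per time point over 6 h. Plasma was acetonitrile-precipitated and analysed by LC-MS/MS. Parameters were derived noncompartmentally.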

SH-SY5Y = experiment: Antitumor activity against human SH-SY5Y cells expressing ALK mutant R1275Q assessed as growth inhibition administered as po bid; format: functional, organism-based
Rattus norvegicus [21] = experiment: Ratio of AUC (0 to 12 h) at 10 mg/kg, po to AUC (0 to 12 h) at 100 mg/kg, po in rat; format: ADME, organism-based; conditions: in vivo; outline: as §3
[22] = target: T2, ALK tyrosine kinase receptor (Homo sapiens, UniProt Q9UM73); experiment: Inhibition of human ALK cytoplasmic domain expressed in baculovirus using GST-PLCgamma as substrate preincubated for 15 mins before substrate addition measured after 1 hr by time resolved fluorescence assay
[23] = Cmax in rat at 10 mg/kg, po; format: ADME, organism-based; parameters: dose 10 mg/kg, route oral; conditions: in vivo; outline: as §2
[24] = Half life in Beagle dog at 1 mg/kg, iv; format: ADME, organism-based, Canis lupus familiaris; parameters: dose 1 mg/kg, route intravenous; conditions: in vivo
Outline: (§7)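 Dog and monkey PK. IV 0.5 mL/kg in 40% HPβCD via the saphenous vein. Oral dosing was 1 mL/kg by gavage in dogs and 2 mL/kg by nasogastric tube in monkeys, after an overnight fast. Serial femoral-vein blood was taken into heparin over 24 h. Plasma was acetonitrile-precipitated and analysed by LC-MS/MS. Parameters were noncompartmental, n = 3, mean ± SEM.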

[25] = Volume of distribution in cynomolgus monkey at 1 mg/kg, iv; format: ADME, organism-based, Macaca fascicularis; parameters: dose 1 mg/kg, route intravenous; conditions: in vivo; outline: as §4
[26] = target: T2, ALK tyrosine kinase receptor; experiment: Inhibition of ALK tyrosine phosphorylation in human Karpas-299 cells after 2 hrs in presence of mouse plasma; format: cell-based
[27] = AUC in CD-1 mouse at 10 mg/kg, po; format: ADME, organism-based; parameters: dose 10 mg/kg, route oral; conditions: plasma; outline: as §6
[28] = Half life in Beagle dog at 10 mg/kg, po; format: ADME, organism-based, Canis lupus familiaris; parameters: dose 10 mg/kg, route oral; conditions: in vivo; outline: as §7
[29] = Plasma concentration in SCID/beige mouse xenografted with human KARPAS299 cells expressing NPM-ALK at 10 mg/kg, po bid after 2 hrs post last dose by LC-MS/MS analysis; format: ADME, organism-based, KARPAS-299; parameters: dose 10 mg/kg, route oral
Outline: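 Female SCID/beige mice (6–8 weeks), Karpas-299 cells implanted sc in left flank; at ~600 mm³ randomized (8–10/group), dosed orally in PEG400, 100 μL, b.i.d. for 12 days. Body weight every 2–3 days; plasma and tumor sampled 2 h after final dose, drug by LCMS/MS; Mann–Whitney rank sum statistics.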

[30] = target: Mitogen-activated protein kinase kinase kinase kinase 2 (Homo sapiens) (UniProt Q12851); conditions: 1 uM

T1 sequence (Q15418 whole entry): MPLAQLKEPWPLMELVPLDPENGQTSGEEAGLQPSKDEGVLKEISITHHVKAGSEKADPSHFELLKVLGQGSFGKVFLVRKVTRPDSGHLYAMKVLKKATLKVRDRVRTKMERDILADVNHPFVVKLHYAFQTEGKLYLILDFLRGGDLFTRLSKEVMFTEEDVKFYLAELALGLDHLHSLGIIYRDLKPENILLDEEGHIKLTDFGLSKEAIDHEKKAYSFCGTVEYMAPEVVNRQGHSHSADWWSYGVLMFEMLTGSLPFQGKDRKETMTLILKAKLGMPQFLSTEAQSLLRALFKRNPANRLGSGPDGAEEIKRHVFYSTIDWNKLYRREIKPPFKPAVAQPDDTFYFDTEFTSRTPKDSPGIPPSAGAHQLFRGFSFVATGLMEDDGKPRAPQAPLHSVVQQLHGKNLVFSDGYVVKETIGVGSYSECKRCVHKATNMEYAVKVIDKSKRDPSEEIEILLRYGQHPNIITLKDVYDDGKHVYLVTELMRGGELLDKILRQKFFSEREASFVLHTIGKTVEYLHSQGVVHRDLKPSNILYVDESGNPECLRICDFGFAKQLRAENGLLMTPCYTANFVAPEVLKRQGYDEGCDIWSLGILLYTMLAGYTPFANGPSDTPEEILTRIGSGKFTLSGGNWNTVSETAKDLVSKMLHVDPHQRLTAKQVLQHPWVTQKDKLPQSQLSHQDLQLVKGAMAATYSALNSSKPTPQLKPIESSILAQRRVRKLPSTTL
T2 sequence (Q9UM73 whole entry, the tested form may be a part): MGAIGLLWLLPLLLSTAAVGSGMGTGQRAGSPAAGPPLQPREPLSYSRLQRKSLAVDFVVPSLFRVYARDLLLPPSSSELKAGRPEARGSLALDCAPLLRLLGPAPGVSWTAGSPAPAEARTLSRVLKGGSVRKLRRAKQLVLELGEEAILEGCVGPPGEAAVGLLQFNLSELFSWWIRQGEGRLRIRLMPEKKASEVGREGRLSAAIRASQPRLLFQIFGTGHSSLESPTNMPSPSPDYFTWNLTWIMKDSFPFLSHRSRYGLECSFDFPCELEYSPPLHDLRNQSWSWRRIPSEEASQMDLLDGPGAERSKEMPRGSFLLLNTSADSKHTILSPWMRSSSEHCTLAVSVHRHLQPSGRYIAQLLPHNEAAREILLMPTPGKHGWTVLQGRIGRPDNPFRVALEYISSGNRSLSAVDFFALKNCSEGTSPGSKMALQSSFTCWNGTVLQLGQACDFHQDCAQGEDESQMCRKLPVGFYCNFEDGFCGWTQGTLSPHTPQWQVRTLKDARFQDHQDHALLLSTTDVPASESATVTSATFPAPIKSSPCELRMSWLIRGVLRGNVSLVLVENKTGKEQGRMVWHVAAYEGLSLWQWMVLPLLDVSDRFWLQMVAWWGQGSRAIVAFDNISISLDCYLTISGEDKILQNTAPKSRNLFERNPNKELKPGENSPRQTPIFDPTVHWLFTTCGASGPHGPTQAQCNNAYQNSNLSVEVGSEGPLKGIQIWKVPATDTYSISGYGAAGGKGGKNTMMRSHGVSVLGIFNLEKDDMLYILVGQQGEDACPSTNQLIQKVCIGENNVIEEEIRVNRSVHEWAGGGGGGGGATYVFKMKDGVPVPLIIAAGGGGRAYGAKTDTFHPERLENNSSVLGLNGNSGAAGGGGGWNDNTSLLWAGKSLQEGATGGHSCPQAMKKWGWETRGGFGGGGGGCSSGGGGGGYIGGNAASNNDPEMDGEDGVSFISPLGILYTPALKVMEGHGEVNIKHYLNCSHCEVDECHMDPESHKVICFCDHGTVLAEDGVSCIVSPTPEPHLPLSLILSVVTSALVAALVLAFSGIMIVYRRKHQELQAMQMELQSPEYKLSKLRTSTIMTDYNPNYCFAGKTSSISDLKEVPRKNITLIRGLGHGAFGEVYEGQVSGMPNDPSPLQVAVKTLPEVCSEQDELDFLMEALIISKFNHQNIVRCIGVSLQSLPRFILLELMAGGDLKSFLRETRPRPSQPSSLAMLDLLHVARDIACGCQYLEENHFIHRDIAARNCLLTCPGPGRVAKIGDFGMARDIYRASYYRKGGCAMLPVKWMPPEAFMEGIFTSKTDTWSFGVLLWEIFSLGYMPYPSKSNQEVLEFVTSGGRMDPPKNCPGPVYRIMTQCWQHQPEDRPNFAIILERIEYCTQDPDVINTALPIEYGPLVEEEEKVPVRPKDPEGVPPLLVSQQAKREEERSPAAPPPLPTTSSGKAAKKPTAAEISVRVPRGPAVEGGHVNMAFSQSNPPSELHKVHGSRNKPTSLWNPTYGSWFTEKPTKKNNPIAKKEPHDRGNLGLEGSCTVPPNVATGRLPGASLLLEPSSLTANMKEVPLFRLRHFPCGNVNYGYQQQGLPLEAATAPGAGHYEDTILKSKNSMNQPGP
Sequence of Ribosomal protein S6 kinase alpha-2 (Q15349 whole entry): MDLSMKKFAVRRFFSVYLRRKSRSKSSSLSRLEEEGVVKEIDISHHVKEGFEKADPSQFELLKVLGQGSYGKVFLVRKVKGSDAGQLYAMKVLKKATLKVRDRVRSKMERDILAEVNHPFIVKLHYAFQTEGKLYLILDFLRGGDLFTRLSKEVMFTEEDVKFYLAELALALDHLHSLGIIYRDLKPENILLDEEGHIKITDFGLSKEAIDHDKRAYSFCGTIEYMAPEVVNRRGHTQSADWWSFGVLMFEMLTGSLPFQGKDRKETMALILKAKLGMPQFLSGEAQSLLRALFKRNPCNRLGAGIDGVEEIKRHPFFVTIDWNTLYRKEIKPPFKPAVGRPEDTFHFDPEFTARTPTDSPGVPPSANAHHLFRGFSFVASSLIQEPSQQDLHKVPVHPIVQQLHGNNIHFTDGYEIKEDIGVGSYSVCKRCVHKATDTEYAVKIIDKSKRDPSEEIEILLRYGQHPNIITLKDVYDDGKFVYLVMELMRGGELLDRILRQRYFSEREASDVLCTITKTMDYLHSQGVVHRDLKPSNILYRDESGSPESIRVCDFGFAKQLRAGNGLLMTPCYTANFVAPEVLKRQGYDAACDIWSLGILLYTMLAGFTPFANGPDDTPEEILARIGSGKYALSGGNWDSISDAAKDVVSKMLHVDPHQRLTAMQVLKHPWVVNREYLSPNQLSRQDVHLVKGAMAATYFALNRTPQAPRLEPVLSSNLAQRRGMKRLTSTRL
Sequence of Tyrosine-protein kinase Fer (P16591 whole entry, looked up): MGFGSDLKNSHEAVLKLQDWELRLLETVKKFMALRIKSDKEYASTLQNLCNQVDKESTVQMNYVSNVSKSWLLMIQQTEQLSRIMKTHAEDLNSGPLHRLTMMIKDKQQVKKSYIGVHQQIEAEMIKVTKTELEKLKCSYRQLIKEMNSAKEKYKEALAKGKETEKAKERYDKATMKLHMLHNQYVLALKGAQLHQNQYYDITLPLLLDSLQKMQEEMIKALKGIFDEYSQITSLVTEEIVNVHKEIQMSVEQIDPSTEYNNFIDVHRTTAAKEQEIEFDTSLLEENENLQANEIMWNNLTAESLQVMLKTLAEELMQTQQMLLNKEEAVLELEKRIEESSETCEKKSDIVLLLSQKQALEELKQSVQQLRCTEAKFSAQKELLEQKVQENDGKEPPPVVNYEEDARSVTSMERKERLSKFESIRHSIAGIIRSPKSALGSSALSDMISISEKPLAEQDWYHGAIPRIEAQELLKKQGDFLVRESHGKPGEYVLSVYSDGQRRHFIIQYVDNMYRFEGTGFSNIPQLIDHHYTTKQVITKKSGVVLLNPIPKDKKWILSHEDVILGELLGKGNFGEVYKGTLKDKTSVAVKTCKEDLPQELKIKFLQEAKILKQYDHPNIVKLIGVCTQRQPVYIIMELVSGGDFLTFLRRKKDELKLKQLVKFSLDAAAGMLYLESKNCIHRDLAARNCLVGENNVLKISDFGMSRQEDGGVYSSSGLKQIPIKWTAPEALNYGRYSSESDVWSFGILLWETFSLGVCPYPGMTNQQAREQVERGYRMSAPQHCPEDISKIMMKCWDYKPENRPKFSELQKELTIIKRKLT
Sequence of Protein-tyrosine kinase 6 (Q13882 whole entry): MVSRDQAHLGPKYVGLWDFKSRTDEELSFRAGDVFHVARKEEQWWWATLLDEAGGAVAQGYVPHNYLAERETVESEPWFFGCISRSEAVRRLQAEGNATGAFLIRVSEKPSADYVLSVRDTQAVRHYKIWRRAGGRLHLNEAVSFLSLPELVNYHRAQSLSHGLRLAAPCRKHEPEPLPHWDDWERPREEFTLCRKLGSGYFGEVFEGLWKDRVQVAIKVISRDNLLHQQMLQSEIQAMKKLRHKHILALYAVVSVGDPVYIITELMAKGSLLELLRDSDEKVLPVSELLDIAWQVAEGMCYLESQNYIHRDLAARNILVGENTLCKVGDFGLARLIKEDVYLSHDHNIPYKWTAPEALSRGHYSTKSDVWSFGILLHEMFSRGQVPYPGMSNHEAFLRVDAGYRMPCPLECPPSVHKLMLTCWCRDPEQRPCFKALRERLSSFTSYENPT
Sequence of Mitogen-activated protein kinase 8 (P45983 whole entry): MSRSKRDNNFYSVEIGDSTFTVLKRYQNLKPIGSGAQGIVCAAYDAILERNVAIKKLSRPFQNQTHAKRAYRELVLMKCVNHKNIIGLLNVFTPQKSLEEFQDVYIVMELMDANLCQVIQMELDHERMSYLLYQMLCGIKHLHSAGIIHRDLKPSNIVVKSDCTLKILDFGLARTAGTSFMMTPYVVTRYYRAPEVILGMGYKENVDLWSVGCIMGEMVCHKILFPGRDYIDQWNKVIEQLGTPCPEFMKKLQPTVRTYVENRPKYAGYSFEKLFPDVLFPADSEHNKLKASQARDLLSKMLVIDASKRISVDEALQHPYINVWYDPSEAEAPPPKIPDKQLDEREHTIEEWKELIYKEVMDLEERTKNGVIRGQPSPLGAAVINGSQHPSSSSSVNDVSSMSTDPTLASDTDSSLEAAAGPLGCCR

## COc1c(Nc2ncc(Cl)c(N[C@H]3[C@@H](C(N)=O)[C@@H]4C=C[C@H]3C4)n2)ccc2c1CC[C@@H](N1CCOCC1)CC2
[1]
  Vd: 1.8 L/kg
[2]
  inhibition: > 90%
[3]
  pIC50: 7.14
[4]
  Cmax: 3050 ng/mL
[5]
  inhibition: > 90%
[6]
  inhibition: > 90%
Rattus norvegicus [7]
  Ratio: 9
[8]
  inhibition: > 90%
[9]
  inhibition: > 90%
[10]
  Tmax: 1.3 h
[11]
  Vd: 0.8 L/kg
SK-N-AS
  growth inhibition (GI): inactive
[12]
  concentration at 12 h: 1570 ng/mL
[13]
  concentration at 6 h: 2870 ng/g
[14]
  Vd: 1.3 L/kg
[15]
  pIC50: 7.06
[16]
  pIC50: 7.21
[17]
  inhibition: > 90%
[18]
  inhibition: > 90%
[19]
  AUC(0-t) at 12 h: 10900 ng·h/mL
[20]
  AUC: 3020 ng·h/mL
SH-SY5Y
  growth inhibition (GI): Active
Rattus norvegicus [21]
  Ratio: 15
[22]
  pIC50: 8.72
[23]
  Cmax: 349 ng/mL
[24]
  half-life: 2.4 h
[25]
  Vd: 2.9 L/kg
[26]
  pIC50: 7.70
[27]
  AUC: 2990 ng·h/mL
[28]
  half-life: 3.3 h
[29]
  concentration at 2 h: 1960 ng/mL
[30]
  inhibition: > 90%
